The source of these data is ChEMBL document CHEMBL1138520, “Molecular and conformational determinants of pituitary adenylate cyclase-activating polypeptide (PACAP) for activation of the PAC1 receptor” (J Med Chem, 2009).

The target of experiment [1] is T1, Pituitary adenylate cyclase-activating polypeptide type I receptor (Homo sapiens, UniProt P41586). Nature of the experiment: Agonist activity at human recombinant PAC1 receptor expressed in CHO cells assessed as PACAP38-induced calcium mobilization by FLIPR assay. It is filed as functional, cell-based. In outline:
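CHO cells stably expressing recombinant human PAC1, plated 24 h before assay, loaded with fluo-4 AM for 60 min at 37 °C in the dark, then rinsed into HBSS for 15 min at 37 °C. EC50 and efficacy came from nonlinear regression; 4-10 independent assays in duplicate.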
Target sequence in this assay (P41586 whole entry): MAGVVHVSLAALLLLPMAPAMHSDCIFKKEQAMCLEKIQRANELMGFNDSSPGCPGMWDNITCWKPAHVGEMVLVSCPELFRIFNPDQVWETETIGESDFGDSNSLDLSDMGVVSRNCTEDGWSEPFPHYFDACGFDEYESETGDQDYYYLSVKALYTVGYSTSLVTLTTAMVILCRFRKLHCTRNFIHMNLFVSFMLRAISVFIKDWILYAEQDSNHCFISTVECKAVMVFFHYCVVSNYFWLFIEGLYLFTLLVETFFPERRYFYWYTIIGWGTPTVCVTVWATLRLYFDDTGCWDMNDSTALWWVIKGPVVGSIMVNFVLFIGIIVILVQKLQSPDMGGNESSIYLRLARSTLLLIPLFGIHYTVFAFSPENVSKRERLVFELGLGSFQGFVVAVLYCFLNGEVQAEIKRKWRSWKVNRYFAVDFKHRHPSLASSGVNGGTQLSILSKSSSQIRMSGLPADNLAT

For experiment [2], the target named is T1, Pituitary adenylate cyclase-activating polypeptide type I receptor. Briefly: Agonist activity at human recombinant PAC1 receptor expressed in CHO cells assessed as PACAP38-induced calcium mobilization by FLIPR assay relative to PACAP38. The class given is functional, cell-based. In outline:
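CHO cells stably expressing recombinant human PAC1, plated 24 h before assay, loaded with fluo-4 AM for 60 min at 37 °C in the dark, then rinsed into HBSS for 15 min at 37 °C. Peptide was added 18 s into a 150 s read (ex 480/em 525 nm), at final concentrations of 1 × 10-12 to 1 × 10^-5 M. Response was normalised to 1 × 10^-5 M PACAP38 on each plate. EC50 and efficacy came from nonlinear regression; 4-10 independent assays in duplicate.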
Target sequence in this assay (P41586 21-468 limits assumed): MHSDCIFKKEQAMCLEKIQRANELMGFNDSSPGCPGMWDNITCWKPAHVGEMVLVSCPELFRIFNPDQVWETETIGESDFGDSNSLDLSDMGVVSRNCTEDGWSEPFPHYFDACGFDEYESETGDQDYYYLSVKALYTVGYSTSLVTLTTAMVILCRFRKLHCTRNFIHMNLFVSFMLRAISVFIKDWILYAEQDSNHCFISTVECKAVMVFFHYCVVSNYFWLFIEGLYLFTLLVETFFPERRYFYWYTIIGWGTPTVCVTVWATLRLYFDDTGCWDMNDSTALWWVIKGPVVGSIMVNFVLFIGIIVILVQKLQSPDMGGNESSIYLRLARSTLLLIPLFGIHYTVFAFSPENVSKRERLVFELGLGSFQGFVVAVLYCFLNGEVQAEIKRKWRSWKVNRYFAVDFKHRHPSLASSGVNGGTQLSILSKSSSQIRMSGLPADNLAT

For experiment [3] the target is unchanged. Briefly: Displacement of [125I]Ac-PACAP27 from human recombinant PAC1 receptor expressed in CHO cells by gamma- counter. It is filed as cell-based.
Target sequence in this assay (P41586 whole entry): as the sequence (P41586 whole entry) above

The structures appear in SMILES notation. Where a SMILES comes first, the peptide text is derived from it. [ ]: non-standard residue; d: D form. ξ: configuration not given here. 1Nal = N[C@@H](Cc1cccc2ccccc12)C(=O)O; ξTic = O=C(O)C1Cc2ccccc2CN1; Aib = CC(C)(N)C(=O)O

As for `CC[C@H](C)[C@H](NC(=O)CNC(=O)[C@H](CC(=O)O)NC(=O)C(C)(C)NC(=O)[C@@H](N)Cc1cnc[nH]1)C(=O)N[C@@H](Cc1ccccc1)C(=O)N[C@H](C(=O)N[C@@H](CC(=O)O)C(=O)N[C@@H](CO)C(=O)N[C@@H](Cc1ccc(O)cc1)C(=O)N[C@@H](CO)C(=O)N[C@@H](CCCNC(=N)N)C(=O)N[C@@H](Cc1ccc(O)cc1)C(=O)N[C@@H](CCCNC(=N)N)C(=O)N[C@@H](CCCCN)C(=O)N[C@@H](CCC(N)=O)C(=O)N[C@@H](CCSC)C(=O)N[C@@H](C)C(=O)N[C@H](C(=O)N[C@@H](CCCCN)C(=O)N[C@@H](CCCCN)C(=O)N[C@@H](Cc1ccc(O)cc1)C(=O)N[C@@H](CC(C)C)C(=O)N[C@@H](C)C(=O)N[C@@H](C)C(=O)N[C@H](C(=O)N[C@@H](CC(C)C)C(=O)NCC(=O)N[C@@H](CCCCN)C(=O)N[C@@H](CCCNC(=N)N)C(=O)N[C@@H](Cc1ccc(O)cc1)C(=O)N[C@@H](CCCCN)C(=O)N[C@@H](CCC(N)=O)C(=O)N[C@@H](CCCNC(=N)N)C(=O)N[C@H](C(=O)N[C@@H](CCCCN)C(=O)N[C@@H](CC(N)=O)C(=O)N[C@@H](CCCCN)C(N)=O)C(C)C)C(C)C)C(C)C)[C@@H](C)O` (H-H[Aib]DGIFTDSYSRYRKQMAVKKYLAAVLGKRYKQRVKNK-NH2), the EC50 in experiment [1] came to 4.3 nM. The Emax in experiment [2] is 94.8%. The half-inhibitory concentration (IC50) in experiment [3] was determined as 7.2 nM.
On to `CSCC[C@H](NC(=O)[C@H](CCC(N)=O)NC(=O)[C@H](CCCCN)NC(=O)[C@H](CCCNC(=N)N)NC(=O)[C@H](Cc1ccc(O)cc1)NC(=O)[C@H](CCCNC(=N)N)NC(=O)[C@H](CO)NC(=O)[C@H](Cc1ccc(O)cc1)NC(=O)[C@H](CO)NC(=O)[C@H](CC(=O)O)NC(=O)[C@@H](NC(=O)[C@H](Cc1ccccc1)NC(=O)[C@H](CC(C)C)N1CC[C@H](NC(=O)[C@H](CC(=O)O)NC(=O)[C@H](CO)NC(=O)[C@@H](N)Cc2cnc[nH]2)C1=O)[C@@H](C)O)C(=O)N[C@@H](C)C(=O)N[C@H](C(=O)N[C@@H](CCCCN)C(=O)N[C@@H](CCCCN)C(=O)N[C@@H](Cc1ccc(O)cc1)C(=O)N[C@@H](CC(C)C)C(=O)N[C@@H](C)C(=O)N[C@@H](C)C(=O)N[C@H](C(=O)N[C@@H](CC(C)C)C(=O)NCC(=O)N[C@@H](CCCCN)C(=O)N[C@@H](CCCNC(=N)N)C(=O)N[C@@H](Cc1ccc(O)cc1)C(=O)N[C@@H](CCCCN)C(=O)N[C@@H](CCC(N)=O)C(=O)N[C@@H](CCCNC(=N)N)C(=O)N[C@H](C(=O)N[C@@H](CCCCN)C(=O)N[C@@H](CC(N)=O)C(=O)N[C@@H](CCCCN)C(N)=O)C(C)C)C(C)C)C(C)C`, for which the EC50 in experiment [1] turned out to be 2480 nM. The Emax in experiment [2] amounted to 38.2%. Also, in experiment [3], the IC50 amounted to 775 nM.
As for `CC[C@H](C)[C@H](NC(=O)CNC(=O)[C@H](CC(=O)O)NC(=O)[C@H](CO)NC(=O)[C@@H](N)Cc1cnc[nH]1)C(=O)N1Cc2ccccc2CC1C(=O)N[C@H](C(=O)N[C@@H](CC(=O)O)C(=O)N[C@@H](CO)C(=O)N[C@@H](Cc1ccc(O)cc1)C(=O)N[C@@H](CO)C(=O)N[C@@H](CCCNC(=N)N)C(=O)N[C@@H](Cc1ccc(O)cc1)C(=O)N[C@@H](CCCNC(=N)N)C(=O)N[C@@H](CCCCN)C(=O)N[C@@H](CCC(N)=O)C(=O)N[C@@H](CCSC)C(=O)N[C@@H](C)C(=O)N[C@H](C(=O)N[C@@H](CCCCN)C(=O)N[C@@H](CCCCN)C(=O)N[C@@H](Cc1ccc(O)cc1)C(=O)N[C@@H](CC(C)C)C(=O)N[C@@H](C)C(=O)N[C@@H](C)C(=O)N[C@H](C(=O)N[C@@H](CC(C)C)C(=O)NCC(=O)N[C@@H](CCCCN)C(=O)N[C@@H](CCCNC(=N)N)C(=O)N[C@@H](Cc1ccc(O)cc1)C(=O)N[C@@H](CCCCN)C(=O)N[C@@H](CCC(N)=O)C(=O)N[C@@H](CCCNC(=N)N)C(=O)N[C@H](C(=O)N[C@@H](CCCCN)C(=O)N[C@@H](CC(N)=O)C(=O)N[C@@H](CCCCN)C(N)=O)C(C)C)C(C)C)C(C)C)[C@@H](C)O` (some centres undefined) (H-HSDGI[ξTic]TDSYSRYRKQMAVKKYLAAVLGKRYKQRVKNK-NH2), the concentration for a half-maximal effect (EC50) in experiment [1] amounted to 4010 nM. In experiment [2], the Emax worked out at 69.6%. The concentration for half-maximal inhibition (IC50) in experiment [3] was found to be 1420 nM.
Regarding `CC[C@H](C)[C@H](NC(=O)CNC(=O)[C@H](CC(=O)O)NC(=O)[C@H](CO)NC(=O)[C@@H](N)Cc1cnc[nH]1)C(=O)N[C@@H](Cc1cccc2ccccc12)C(=O)N[C@H](C(=O)N[C@@H](CC(=O)O)C(=O)N[C@@H](CO)C(=O)N[C@@H](Cc1ccc(O)cc1)C(=O)N[C@@H](CO)C(=O)N[C@@H](CCCNC(=N)N)C(=O)N[C@@H](Cc1ccc(O)cc1)C(=O)N[C@@H](CCCNC(=N)N)C(=O)N[C@@H](CCCCN)C(=O)N[C@@H](CCC(N)=O)C(=O)N[C@@H](CCSC)C(=O)N[C@@H](C)C(=O)N[C@H](C(=O)N[C@@H](CCCCN)C(=O)N[C@@H](CCCCN)C(=O)N[C@@H](Cc1ccc(O)cc1)C(=O)N[C@@H](CC(C)C)C(=O)N[C@@H](C)C(=O)N[C@@H](C)C(=O)N[C@H](C(=O)N[C@@H](CC(C)C)C(=O)NCC(=O)N[C@@H](CCCCN)C(=O)N[C@@H](CCCNC(=N)N)C(=O)N[C@@H](Cc1ccc(O)cc1)C(=O)N[C@@H](CCCCN)C(=O)N[C@@H](CCC(N)=O)C(=O)N[C@@H](CCCNC(=N)N)C(=O)N[C@H](C(=O)N[C@@H](CCCCN)C(=O)N[C@@H](CC(N)=O)C(=O)N[C@@H](CCCCN)C(N)=O)C(C)C)C(C)C)C(C)C)[C@@H](C)O` (H-HSDGI[1Nal]TDSYSRYRKQMAVKKYLAAVLGKRYKQRVKNK-NH2), in experiment [1], the half-maximal effective concentration (EC50) was determined as 1.4 nM. The Emax in experiment [2] stood at 106%. Further, in experiment [3], the concentration for half-maximal inhibition (IC50) amounted to 5 nM.
The corresponding values for `CC[C@H](C)[C@H](NC(=O)CNC(=O)[C@H](CC(=O)O)NC(=O)[C@H](CO)NC(=O)[C@H](C)N)C(=O)N[C@@H](Cc1ccccc1)C(=O)N[C@H](C(=O)N[C@@H](CC(=O)O)C(=O)N[C@@H](CO)C(=O)N[C@@H](Cc1ccc(O)cc1)C(=O)N[C@@H](CO)C(=O)N[C@@H](CCCNC(=N)N)C(=O)N[C@@H](Cc1ccc(O)cc1)C(=O)N[C@@H](CCCNC(=N)N)C(=O)N[C@@H](CCCCN)C(=O)N[C@@H](CCC(N)=O)C(=O)N[C@@H](CCSC)C(=O)N[C@@H](C)C(=O)N[C@H](C(=O)N[C@@H](CCCCN)C(=O)N[C@@H](CCCCN)C(=O)N[C@@H](Cc1ccc(O)cc1)C(=O)N[C@@H](CC(C)C)C(=O)N[C@@H](C)C(=O)N[C@@H](C)C(=O)N[C@H](C(=O)N[C@@H](CC(C)C)C(N)=O)C(C)C)C(C)C)[C@@H](C)O` are 174 nM, 70% and 335 nM.
For `CC[C@H](C)[C@H](NC(=O)CNC(=O)[C@H](CC(=O)O)N(C)C(=O)[C@H](CO)NC(=O)[C@@H](N)Cc1cnc[nH]1)C(=O)N[C@@H](Cc1ccccc1)C(=O)N[C@H](C(=O)N[C@@H](CC(=O)O)C(=O)N[C@@H](CO)C(=O)N[C@@H](Cc1ccc(O)cc1)C(=O)N[C@@H](CO)C(=O)N[C@@H](CCCNC(=N)N)C(=O)N[C@@H](Cc1ccc(O)cc1)C(=O)N[C@@H](CCCNC(=N)N)C(=O)N[C@@H](CCCCN)C(=O)N[C@@H](CCC(N)=O)C(=O)N[C@@H](CCSC)C(=O)N[C@@H](C)C(=O)N[C@H](C(=O)N[C@@H](CCCCN)C(=O)N[C@@H](CCCCN)C(=O)N[C@@H](Cc1ccc(O)cc1)C(=O)N[C@@H](CC(C)C)C(=O)N[C@@H](C)C(=O)N[C@@H](C)C(=O)N[C@H](C(=O)N[C@@H](CC(C)C)C(N)=O)C(C)C)C(C)C)[C@@H](C)O` the same measures were 418 nM, 89.2% and 25.2 nM.
Regarding `CC[C@H](C)[C@H](NC(=O)[C@H](C)NC(=O)[C@H](CC(=O)O)NC(=O)[C@H](CO)NC(=O)[C@@H](N)Cc1cnc[nH]1)C(=O)N[C@@H](Cc1ccccc1)C(=O)N[C@H](C(=O)N[C@@H](CC(=O)O)C(=O)N[C@@H](CO)C(=O)N[C@@H](Cc1ccc(O)cc1)C(=O)N[C@@H](CO)C(=O)N[C@@H](CCCNC(=N)N)C(=O)N[C@@H](Cc1ccc(O)cc1)C(=O)N[C@@H](CCCNC(=N)N)C(=O)N[C@@H](CCCCN)C(=O)N[C@@H](CCC(N)=O)C(=O)N[C@@H](CCSC)C(=O)N[C@@H](C)C(=O)N[C@H](C(=O)N[C@@H](CCCCN)C(=O)N[C@@H](CCCCN)C(=O)N[C@@H](Cc1ccc(O)cc1)C(=O)N[C@@H](CC(C)C)C(=O)N[C@@H](C)C(=O)N[C@@H](C)C(=O)N[C@H](C(=O)N[C@@H](CC(C)C)C(=O)NCC(=O)N[C@@H](CCCCN)C(=O)N[C@@H](CCCNC(=N)N)C(=O)N[C@@H](Cc1ccc(O)cc1)C(=O)N[C@@H](CCCCN)C(=O)N[C@@H](CCC(N)=O)C(=O)N[C@@H](CCCNC(=N)N)C(=O)N[C@H](C(=O)N[C@@H](CCCCN)C(=O)N[C@@H](CC(N)=O)C(=O)N[C@@H](CCCCN)C(N)=O)C(C)C)C(C)C)C(C)C)[C@@H](C)O` (H-HSDAIFTDSYSRYRKQMAVKKYLAAVLGKRYKQRVKNK-NH2), the EC50 in experiment [1] was determined as 7.4 nM. Besides, the Emax in experiment [2] amounted to 90.2%. Besides, the IC50 in experiment [3] is 9.84 nM.
`CC[C@H](C)[C@H](NC(=O)CNC(=O)[C@H](CC(=O)O)NC(=O)[C@H](CO)NC(=O)[C@@H](N)Cc1cnc[nH]1)C(=O)N[C@@H](Cc1ccccc1)C(=O)N(C)[C@H](C(=O)N[C@@H](CC(=O)O)C(=O)N[C@@H](CO)C(=O)N[C@@H](Cc1ccc(O)cc1)C(=O)N[C@@H](CO)C(=O)N[C@@H](CCCNC(=N)N)C(=O)N[C@@H](Cc1ccc(O)cc1)C(=O)N[C@@H](CCCNC(=N)N)C(=O)N[C@@H](CCCCN)C(=O)N[C@@H](CCC(N)=O)C(=O)N[C@@H](CCSC)C(=O)N[C@@H](C)C(=O)N[C@H](C(=O)N[C@@H](CCCCN)C(=O)N[C@@H](CCCCN)C(=O)N[C@@H](Cc1ccc(O)cc1)C(=O)N[C@@H](CC(C)C)C(=O)N[C@@H](C)C(=O)N[C@@H](C)C(=O)N[C@H](C(=O)N[C@@H](CC(C)C)C(N)=O)C(C)C)C(C)C)[C@@H](C)O`: the EC50 in experiment [1] is 2120 nM. The maximum response (Emax) in experiment [2] was determined as 35.4%. For the same compound, the IC50 in experiment [3] is 2040 nM.
